Test results taken from ChEMBL document CHEMBL5661979, “Pharmacological inhibition of BMK1 suppresses tumor growth through promyelocytic leukemia protein” (Cancer Cell, 2010).

Legend:
[1] = biological target: Calcium/calmodulin-dependent protein kinase type II subunit gamma (Homo sapiens, UniProt Q13555); experiment: Inhibition of CAMK2g in human HeLa cells lysate pre incubated for 15 mins followed by ATP acyl phosphate probe addition and measured after 10 mins by LC-MS/MS analysis; type: subcellular
How it was run: (§1)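 KiNativ profiling in HeLa lysate (5 mg/mL total protein). Lysate incubated 15 min with inhibitor at 50, 10, 2, 0.8 or 0 μM. ATP or ADP acylphosphate probe then added (5 μM final) and reacted 10 min. Reaction stopped with urea and analysed by targeted MS, using up to four fragment ions per kinase peptide-probe conjugate. % inhibition taken against untreated lysate. Run in duplicate.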

[2] = biological target: Serine/threonine-protein kinase Chk1 (Homo sapiens, UniProt O14757); experiment: Inhibition of CHK1 in human HeLa cells lysate pre incubated for 15 mins followed by ATP acyl phosphate probe addition and measured after 10 mins by LC-MS/MS analysis; type: subcellular
[3] = biological target: Mitogen-activated protein kinase 3 (Homo sapiens, UniProt P27361); experiment: Inhibition of ERK1 in human HeLa cells lysate pre incubated for 15 mins followed by ATP acyl phosphate probe addition and measured after 10 mins by LC-MS/MS analysis; type: subcellular
[4] = biological target: Cyclin-dependent kinase 11B (Homo sapiens, UniProt P21127); experiment: Inhibition of PITSLRE in human HeLa cells lysate pre incubated for 15 mins followed by ATP acyl phosphate probe addition and measured after 10 mins by LC-MS/MS analysis; type: subcellular
[5] = biological target: Peripheral plasma membrane protein CASK (Homo sapiens, UniProt O14936); experiment: Inhibition of CASK in human HeLa cells lysate pre incubated for 15 mins followed by ADP acyl phosphate probe addition and measured after 10 mins by LC-MS/MS analysis; type: subcellular; how it was run: as §1
[6] = biological target: Cyclin-dependent kinase 13 (Homo sapiens, UniProt Q14004); experiment: Inhibition of CHED in human HeLa cells lysate pre incubated for 15 mins followed by ADP acyl phosphate probe addition and measured after 10 mins by LC-MS/MS analysis; type: subcellular; how it was run: as §1
[7] = Inhibition of PCTAIRE2/ICK in human HeLa cells lysate pre incubated for 15 mins followed by ADP acyl phosphate probe addition and measured after 10 mins by LC-MS/MS analysis; type: subcellular
[8] = biological target: Serine/threonine-protein kinase PLK1 (Homo sapiens, UniProt P53350); experiment: Inhibition of PLK1 splice variant in human HeLa cells lysate at 50 uM pre incubated for 15 mins followed by ADP acyl phosphate probe addition and measured after 10 mins by LC-MS/MS analysis relative to control; type: subcellular; conditions: time 25.0 min
[9] = Inhibition of PCTAIRE2/ICK in human HeLa cells lysate at 2 uM pre incubated for 15 mins followed by ADP acyl phosphate probe addition and measured after 10 mins by LC-MS/MS analysis relative to control; conditions: 25 min, condition cancer
[10] = biological target: Tyrosine-protein kinase CSK (Homo sapiens, UniProt P41240); experiment: Inhibition of CSK in human HeLa cells lysate at 2 uM pre incubated for 15 mins followed by ADP acyl phosphate probe addition and measured after 10 mins by LC-MS/MS analysis relative to control; type: subcellular; conditions: time 25.0 min
[11] = biological target: Ribosomal protein S6 kinase alpha-3 (Homo sapiens, UniProt P51812); experiment: Inhibition of RSK2 domain 1 active form in human HeLa cells lysate at 50 uM pre incubated for 15 mins followed by ATP acyl phosphate probe addition and measured after 10 mins by LC-MS/MS analysis relative to control; type: subcellular; conditions: time 25.0 min
[12] = biological target: Cyclin-dependent kinase 9 (Homo sapiens, UniProt P50750); experiment: Inhibition of CDK9 in human HeLa cells lysate at 50 uM pre incubated for 15 mins followed by ATP acyl phosphate probe addition and measured after 10 mins by LC-MS/MS analysis relative to control; type: subcellular; conditions: time 25.0 min; how it was run: as §1
[13] = biological target: T1, Serine/threonine-protein kinase Sgk3 (Homo sapiens) (UniProt Q96BR1); experiment: Inhibition of SGK3 in human HeLa cells lysate at 50 uM pre incubated for 15 mins followed by ATP acyl phosphate probe addition and measured after 10 mins by LC-MS/MS analysis relative to control; type: subcellular; conditions: time 25.0 min
T1 sequence (whole entry): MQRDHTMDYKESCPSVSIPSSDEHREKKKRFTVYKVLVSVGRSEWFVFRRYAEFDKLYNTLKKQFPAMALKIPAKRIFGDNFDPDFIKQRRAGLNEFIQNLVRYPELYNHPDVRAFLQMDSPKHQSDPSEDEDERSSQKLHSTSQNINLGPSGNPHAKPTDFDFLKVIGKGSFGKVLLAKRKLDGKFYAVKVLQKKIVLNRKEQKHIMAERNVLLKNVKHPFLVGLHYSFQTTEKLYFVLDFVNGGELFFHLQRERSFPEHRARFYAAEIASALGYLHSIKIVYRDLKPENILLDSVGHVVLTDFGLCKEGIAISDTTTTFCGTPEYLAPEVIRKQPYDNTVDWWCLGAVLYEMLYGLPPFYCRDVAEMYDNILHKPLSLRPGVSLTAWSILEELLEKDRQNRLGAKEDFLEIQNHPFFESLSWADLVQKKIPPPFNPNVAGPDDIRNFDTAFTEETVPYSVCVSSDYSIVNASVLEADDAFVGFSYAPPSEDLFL

[14] = biological target: T2, Phosphatidylinositol 5-phosphate 4-kinase type-2 gamma (Homo sapiens) (UniProt Q8TBX8); experiment: Inhibition of PIP5K2C LIP1 site in human HeLa cells lysate at 10 uM pre incubated for 15 mins followed by ATP acyl phosphate probe addition and measured after 10 mins by LC-MS/MS analysis relative to control; type: subcellular; conditions: time 25.0 min
T2 sequence (whole entry): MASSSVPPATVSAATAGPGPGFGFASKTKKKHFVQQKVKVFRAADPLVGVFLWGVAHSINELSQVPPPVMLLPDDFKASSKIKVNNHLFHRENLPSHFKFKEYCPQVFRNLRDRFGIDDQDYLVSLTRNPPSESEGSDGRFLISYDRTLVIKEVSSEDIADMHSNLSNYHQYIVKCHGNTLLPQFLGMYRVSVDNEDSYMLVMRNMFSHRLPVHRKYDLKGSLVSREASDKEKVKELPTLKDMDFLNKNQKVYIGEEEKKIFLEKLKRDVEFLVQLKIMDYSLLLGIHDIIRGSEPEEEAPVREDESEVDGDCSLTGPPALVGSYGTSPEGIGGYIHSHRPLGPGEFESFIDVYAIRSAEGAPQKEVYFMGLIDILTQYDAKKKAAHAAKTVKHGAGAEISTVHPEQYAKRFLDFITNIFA

[15] = Inhibition of KHS1/2 in human HeLa cells lysate at 2 uM pre incubated for 15 mins followed by ATP acyl phosphate probe addition and measured after 10 mins by LC-MS/MS analysis relative to control; conditions: 25 min, condition cancer
[16] = Toxicity in C57Bl/6 mouse assessed as effect on alkaline phosphatase level at 50 mg/kg, ip for 14 days (reference value: 51 U/L); type: organism-based; conditions: in vivo, 336 h, time 14 day

Sequence of Cyclin-dependent kinase 9 (P50750 whole entry): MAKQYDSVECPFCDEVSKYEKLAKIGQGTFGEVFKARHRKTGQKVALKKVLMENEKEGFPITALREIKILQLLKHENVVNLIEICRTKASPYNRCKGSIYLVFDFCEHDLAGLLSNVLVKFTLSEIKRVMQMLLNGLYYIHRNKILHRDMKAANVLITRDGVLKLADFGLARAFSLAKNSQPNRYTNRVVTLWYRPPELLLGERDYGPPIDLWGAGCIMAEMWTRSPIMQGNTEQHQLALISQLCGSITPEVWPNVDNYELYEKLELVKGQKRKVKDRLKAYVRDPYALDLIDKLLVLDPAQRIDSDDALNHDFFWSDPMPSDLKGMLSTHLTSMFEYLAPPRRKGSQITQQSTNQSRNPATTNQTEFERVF
Sequence of Tyrosine-protein kinase CSK (P41240 2-450 limits assumed): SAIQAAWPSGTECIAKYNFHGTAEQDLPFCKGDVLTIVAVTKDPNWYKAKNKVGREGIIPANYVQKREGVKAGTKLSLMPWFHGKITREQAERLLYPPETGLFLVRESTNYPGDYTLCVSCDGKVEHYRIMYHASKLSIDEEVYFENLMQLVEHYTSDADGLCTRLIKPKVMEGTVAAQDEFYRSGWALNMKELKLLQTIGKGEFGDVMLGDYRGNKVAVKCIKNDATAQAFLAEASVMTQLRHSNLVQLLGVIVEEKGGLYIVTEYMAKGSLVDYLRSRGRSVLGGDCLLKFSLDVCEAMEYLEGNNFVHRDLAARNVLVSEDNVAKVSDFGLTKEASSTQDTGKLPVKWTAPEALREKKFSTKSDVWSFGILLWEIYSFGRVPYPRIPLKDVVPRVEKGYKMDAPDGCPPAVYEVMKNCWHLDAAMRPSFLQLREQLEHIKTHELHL
Sequence of Cyclin-dependent kinase 11B (P21127 whole entry): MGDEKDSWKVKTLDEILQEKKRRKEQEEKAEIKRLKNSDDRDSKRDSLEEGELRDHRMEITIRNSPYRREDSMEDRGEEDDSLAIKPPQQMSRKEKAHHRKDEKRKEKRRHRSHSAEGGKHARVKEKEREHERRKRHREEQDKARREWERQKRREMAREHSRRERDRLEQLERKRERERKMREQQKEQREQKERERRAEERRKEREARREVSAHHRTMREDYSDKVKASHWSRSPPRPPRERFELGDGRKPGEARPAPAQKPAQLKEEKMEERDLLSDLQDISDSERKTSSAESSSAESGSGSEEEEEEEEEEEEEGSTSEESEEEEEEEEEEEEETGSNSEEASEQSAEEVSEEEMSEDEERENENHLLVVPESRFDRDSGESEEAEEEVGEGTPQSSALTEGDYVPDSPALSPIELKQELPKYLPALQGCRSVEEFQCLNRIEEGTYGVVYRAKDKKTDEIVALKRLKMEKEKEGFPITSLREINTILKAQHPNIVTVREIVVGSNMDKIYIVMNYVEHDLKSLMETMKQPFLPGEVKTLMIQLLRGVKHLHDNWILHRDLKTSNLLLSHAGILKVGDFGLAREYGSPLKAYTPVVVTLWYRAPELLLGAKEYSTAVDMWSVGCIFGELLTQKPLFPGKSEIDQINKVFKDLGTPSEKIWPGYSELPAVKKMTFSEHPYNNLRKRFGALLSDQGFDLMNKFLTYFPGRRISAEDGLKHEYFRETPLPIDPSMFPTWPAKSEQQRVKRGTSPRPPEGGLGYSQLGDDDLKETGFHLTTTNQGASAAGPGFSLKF
Sequence of Serine/threonine-protein kinase Chk1 (O14757 whole entry): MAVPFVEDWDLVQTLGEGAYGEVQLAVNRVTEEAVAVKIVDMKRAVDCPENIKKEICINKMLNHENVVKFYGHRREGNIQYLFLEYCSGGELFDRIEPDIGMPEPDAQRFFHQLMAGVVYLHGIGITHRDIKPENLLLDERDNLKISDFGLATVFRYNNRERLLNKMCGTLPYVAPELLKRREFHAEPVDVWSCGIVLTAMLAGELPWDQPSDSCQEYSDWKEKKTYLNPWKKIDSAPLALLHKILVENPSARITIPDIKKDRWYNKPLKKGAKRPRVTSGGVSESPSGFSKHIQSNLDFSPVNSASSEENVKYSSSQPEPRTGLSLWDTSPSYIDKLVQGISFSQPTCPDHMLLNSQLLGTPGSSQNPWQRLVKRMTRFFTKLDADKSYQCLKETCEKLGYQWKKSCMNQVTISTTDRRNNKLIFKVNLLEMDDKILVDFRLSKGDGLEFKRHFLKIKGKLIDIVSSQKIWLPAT
Sequence of Mitogen-activated protein kinase 3 (P27361 whole entry): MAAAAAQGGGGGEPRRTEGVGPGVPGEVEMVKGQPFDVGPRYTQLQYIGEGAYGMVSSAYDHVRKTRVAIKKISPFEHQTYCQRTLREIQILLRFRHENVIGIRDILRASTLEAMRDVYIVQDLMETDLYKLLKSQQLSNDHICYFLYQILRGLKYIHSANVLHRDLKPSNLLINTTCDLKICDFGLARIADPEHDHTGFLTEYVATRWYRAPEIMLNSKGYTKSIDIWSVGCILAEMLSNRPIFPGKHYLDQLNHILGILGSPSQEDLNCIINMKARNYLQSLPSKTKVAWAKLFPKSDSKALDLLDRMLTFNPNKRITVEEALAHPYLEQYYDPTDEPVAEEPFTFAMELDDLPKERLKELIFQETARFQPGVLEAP
Sequence of Calcium/calmodulin-dependent protein kinase type II subunit gamma (Q13555 whole entry, the tested form may be a part): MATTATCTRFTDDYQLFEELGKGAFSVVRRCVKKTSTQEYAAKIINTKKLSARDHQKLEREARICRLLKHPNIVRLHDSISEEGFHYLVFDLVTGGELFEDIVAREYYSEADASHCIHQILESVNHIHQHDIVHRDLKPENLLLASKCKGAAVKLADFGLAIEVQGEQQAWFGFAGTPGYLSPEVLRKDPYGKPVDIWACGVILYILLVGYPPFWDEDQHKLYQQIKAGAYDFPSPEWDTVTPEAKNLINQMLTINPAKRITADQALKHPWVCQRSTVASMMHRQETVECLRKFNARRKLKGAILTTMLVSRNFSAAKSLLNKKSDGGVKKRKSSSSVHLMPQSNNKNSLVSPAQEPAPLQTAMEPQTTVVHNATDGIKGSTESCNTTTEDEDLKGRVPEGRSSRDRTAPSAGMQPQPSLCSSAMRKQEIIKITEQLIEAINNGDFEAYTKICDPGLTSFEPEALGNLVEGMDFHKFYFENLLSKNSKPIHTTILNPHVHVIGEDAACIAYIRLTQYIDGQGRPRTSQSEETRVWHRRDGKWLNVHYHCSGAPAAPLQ
Sequence of Ribosomal protein S6 kinase alpha-3 (P51812 whole entry, the tested form may be a part): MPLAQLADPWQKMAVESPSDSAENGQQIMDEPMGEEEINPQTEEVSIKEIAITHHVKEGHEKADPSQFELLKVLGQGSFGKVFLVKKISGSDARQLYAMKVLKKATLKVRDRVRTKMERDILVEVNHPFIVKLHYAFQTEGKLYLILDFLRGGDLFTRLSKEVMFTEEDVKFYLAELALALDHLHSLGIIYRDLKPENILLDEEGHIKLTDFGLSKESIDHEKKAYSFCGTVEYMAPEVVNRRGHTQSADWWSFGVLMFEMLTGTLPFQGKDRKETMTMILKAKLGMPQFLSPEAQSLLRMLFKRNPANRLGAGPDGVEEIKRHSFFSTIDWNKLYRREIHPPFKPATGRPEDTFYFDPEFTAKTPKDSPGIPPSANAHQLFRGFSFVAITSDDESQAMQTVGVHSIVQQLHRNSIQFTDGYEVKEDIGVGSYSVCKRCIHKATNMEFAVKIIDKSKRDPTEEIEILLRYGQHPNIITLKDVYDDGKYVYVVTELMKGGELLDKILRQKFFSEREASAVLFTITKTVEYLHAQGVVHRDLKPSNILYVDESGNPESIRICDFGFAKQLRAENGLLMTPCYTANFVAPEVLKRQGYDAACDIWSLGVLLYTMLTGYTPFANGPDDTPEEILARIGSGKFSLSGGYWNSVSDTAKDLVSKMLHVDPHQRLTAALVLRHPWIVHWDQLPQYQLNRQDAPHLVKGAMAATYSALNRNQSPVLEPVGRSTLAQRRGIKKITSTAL
Sequence of Peripheral plasma membrane protein CASK (O14936 whole entry): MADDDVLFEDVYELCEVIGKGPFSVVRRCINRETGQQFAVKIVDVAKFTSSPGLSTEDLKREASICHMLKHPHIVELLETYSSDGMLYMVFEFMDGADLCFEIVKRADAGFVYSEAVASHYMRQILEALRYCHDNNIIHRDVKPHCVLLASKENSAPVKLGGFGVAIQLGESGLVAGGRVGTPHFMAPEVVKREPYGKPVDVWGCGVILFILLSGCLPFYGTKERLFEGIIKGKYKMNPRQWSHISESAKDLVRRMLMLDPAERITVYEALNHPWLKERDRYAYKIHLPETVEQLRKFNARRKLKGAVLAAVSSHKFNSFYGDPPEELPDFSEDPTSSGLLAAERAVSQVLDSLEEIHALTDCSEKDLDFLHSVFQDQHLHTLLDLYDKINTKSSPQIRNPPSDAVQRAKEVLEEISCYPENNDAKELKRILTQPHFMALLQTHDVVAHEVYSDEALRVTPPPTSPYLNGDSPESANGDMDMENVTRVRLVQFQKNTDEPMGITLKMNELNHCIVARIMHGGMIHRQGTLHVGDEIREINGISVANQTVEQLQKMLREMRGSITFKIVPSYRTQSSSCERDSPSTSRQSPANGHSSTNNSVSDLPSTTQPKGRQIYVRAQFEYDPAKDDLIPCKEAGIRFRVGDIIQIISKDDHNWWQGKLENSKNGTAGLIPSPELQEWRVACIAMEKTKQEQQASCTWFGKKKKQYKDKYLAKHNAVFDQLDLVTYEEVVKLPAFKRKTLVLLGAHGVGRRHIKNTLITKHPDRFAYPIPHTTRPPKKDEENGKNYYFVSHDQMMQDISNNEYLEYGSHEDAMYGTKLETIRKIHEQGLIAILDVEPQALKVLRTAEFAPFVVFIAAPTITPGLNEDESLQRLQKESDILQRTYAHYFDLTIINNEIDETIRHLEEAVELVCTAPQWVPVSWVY

Question: What does the source list for `CCOc1cc(N2CCC(O)CC2)ccc1Nc1ncc2c(n1)N(C)c1ccccc1C(=O)N2C`?
Answer: IC50 [1]: > 50 µM; IC50 [2]: > 50 µM; IC50 [3]: > 50 µM; IC50 [4]: > 50 µM; IC50 [5]: > 50 µM; IC50 [6]: > 50 µM; IC50 [7]: > 50 µM; inhibition [8]: 13.3%; inhibition at 2 µM [9]: 1.2%; inhibition [10]: 11.6%; inhibition [11]: 11.5%; inhibition [12]: -0.3%; inhibition [13]: -0.9%; inhibition [14]: -1.3%; inhibition at 2 µM [15]: -8.6%; Activity [16]: 235 U/L
